This is an account of results in ChEMBL document CHEMBL2163301, “Substrates for efficient fluorometric screening employing the NAD-dependent sirtuin 5 lysine deacylase (KDAC) enzyme” (J Med Chem, 2012).

For assay [1], the target named is NAD-dependent protein deacylase sirtuin-6 (Homo sapiens) (UniProt Q8N6T7). As to the kind of experiment: Activity of human SIRT6 assessed as deacylation of compound at 50 uM after 1 hr by trypsin developer-based fluorescence assay. Put shortly:
(§1)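 Recombinant sirtuin at 1 μg per 50 μL reaction, with SIRT1-GST fusion as the SIRT1 source. Fluorogenic substrate and NAD incubated in Tris-Cl buffer pH 8.0 with BSA (1 mg/mL) for 1 h at 37 °C. Developer with nicotinamide (2 mM) and trypsin (0.4 mg/mL) added, 15–30 min at room temperature. Fluorescence read at ex 360/em 460 nm and normalized to no-enzyme wells. At least two experiments in duplicate.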

Assay [2] has as its target T1, NAD-dependent protein lipoamidase sirtuin-4, mitochondrial (Homo sapiens) (UniProt Q9Y6E7).
T1 sequence (whole entry): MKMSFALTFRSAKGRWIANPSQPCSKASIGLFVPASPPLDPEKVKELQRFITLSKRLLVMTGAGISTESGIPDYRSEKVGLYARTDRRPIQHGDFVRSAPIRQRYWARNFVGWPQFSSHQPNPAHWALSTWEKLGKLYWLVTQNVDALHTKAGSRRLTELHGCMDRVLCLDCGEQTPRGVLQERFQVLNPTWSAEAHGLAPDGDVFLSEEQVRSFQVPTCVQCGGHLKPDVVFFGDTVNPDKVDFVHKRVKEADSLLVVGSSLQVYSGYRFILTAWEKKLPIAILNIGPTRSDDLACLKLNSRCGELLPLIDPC
As to the kind of experiment: Activity of recombinant human SIRT4 assessed as deacylation of compound at 50 uM after 1 hr by trypsin developer-based fluorescence assay. Put shortly: as §1

Assay [3] concerns the target T2, NAD-dependent protein deacetylase sirtuin-2 (Homo sapiens) (UniProt Q8IXJ6).
T2 sequence (whole entry): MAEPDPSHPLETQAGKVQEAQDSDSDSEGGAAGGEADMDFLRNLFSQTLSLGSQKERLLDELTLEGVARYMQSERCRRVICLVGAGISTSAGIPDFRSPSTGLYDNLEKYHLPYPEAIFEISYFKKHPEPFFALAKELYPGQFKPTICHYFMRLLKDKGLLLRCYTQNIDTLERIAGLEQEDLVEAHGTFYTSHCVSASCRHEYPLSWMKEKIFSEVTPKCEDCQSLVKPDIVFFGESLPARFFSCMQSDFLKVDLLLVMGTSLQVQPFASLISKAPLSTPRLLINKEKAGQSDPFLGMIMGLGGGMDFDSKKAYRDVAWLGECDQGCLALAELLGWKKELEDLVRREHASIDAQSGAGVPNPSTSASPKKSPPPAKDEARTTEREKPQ
As to the kind of experiment: Activity of human SIRT2 assessed as deacylation of compound at 50 uM after 1 hr by trypsin developer-based fluorescence assay. A digest of the protocol:
as §1

The target in assay [4] is T3, NAD-dependent protein deacetylase sirtuin-1 (Homo sapiens) (UniProt Q96EB6).
T3 sequence (whole entry): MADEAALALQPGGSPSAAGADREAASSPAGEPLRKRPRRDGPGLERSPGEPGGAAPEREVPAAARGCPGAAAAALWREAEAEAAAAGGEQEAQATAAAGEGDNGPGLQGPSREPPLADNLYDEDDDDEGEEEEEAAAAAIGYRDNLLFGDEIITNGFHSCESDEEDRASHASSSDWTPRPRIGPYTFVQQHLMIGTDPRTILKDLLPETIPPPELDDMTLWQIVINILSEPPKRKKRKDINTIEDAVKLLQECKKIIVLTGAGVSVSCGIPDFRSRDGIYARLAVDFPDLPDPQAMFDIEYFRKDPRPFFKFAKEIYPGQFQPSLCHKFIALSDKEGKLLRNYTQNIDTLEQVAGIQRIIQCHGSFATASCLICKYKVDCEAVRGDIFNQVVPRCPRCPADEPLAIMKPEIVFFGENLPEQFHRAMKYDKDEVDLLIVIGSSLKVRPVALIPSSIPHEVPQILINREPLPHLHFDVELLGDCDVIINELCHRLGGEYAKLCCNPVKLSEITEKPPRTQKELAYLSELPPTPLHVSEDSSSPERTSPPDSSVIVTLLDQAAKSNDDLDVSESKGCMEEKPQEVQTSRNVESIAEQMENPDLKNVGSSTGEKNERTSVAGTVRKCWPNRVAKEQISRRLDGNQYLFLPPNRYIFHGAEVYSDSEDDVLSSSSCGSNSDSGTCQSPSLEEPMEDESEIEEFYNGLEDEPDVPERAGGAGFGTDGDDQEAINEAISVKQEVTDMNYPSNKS
As to the kind of experiment: Activity of human SIRT1 assessed as deacylation of compound at 50 uM after 1 hr by trypsin developer-based fluorescence assay. Put shortly:
as §1

Assay [5] concerns the target T4, NAD-dependent protein deacetylase sirtuin-7 (Homo sapiens) (UniProt Q9NRC8).
T4 sequence (whole entry): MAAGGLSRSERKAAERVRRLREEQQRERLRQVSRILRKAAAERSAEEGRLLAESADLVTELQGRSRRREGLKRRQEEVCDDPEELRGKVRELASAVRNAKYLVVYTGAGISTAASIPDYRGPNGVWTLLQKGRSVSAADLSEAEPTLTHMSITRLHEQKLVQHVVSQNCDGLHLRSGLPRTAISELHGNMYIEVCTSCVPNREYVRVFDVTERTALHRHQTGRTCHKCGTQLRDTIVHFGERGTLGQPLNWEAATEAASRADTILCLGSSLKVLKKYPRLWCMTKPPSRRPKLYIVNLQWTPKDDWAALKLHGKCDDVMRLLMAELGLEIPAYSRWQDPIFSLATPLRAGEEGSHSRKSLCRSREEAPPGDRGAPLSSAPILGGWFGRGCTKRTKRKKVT
As to the kind of experiment: Activity of recombinant human SIRT7 assessed as deacylation of compound at 50 uM after 1 hr by trypsin developer-based fluorescence assay. A digest of the protocol: as §1

Assay [6] concerns the target T3, NAD-dependent protein deacetylase sirtuin-1 (Homo sapiens). As to the kind of experiment: Activity of human full length SIRT1 enzyme at 50 uM after 1 hr by trypsin developer-based fluorescence assay. Put shortly: (§2)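 Acetylated substrates were each treated with commercial full-length His-tagged SIRT1 or truncated SIRT1-GST fusion, with NAD, in Tris-Cl pH 8.0 buffer containing BSA. End point: 1 h at 37 °C, then nicotinamide (2 mM)/trypsin (0.4 mg/mL) developer for 15–30 min at room temperature. Fluorescence read at ex 360/em 460 nm against no-enzyme control wells.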

Assay [7] has as its target T5, NAD-dependent protein deacetylase sirtuin-3, mitochondrial (Homo sapiens) (UniProt Q9NTG7).
T5 sequence (whole entry): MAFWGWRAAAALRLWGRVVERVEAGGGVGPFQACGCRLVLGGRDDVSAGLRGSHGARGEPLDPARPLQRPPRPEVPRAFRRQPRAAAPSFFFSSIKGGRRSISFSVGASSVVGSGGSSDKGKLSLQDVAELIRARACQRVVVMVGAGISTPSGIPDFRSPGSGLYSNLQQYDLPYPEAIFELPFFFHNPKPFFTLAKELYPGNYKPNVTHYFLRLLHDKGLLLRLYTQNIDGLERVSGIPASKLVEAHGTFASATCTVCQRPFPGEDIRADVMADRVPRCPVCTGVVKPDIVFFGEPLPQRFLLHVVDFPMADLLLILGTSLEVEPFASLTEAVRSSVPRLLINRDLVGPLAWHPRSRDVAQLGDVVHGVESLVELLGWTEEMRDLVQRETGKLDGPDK
As to the kind of experiment: Activity of human SIRT3 assessed as deacylation of compound at 50 uM after 1 hr by trypsin developer-based fluorescence assay. A digest of the protocol:
as §1

The target of assay [8] is NAD-dependent protein deacylase sirtuin-5, mitochondrial (Homo sapiens) (UniProt Q9NXA8). As to the kind of experiment: Activity of human SIRT5 assessed as deacylation of compound at 50 uM after 1 hr by trypsin developer-based fluorescence assay. A digest of the protocol: as §1
Assay [9] deals with T3, NAD-dependent protein deacetylase sirtuin-1 (Homo sapiens). As to the kind of experiment: Activity of human truncated SIRT1-GST fusion protein at 50 uM after 1 hr by trypsin developer-based fluorescence assay. A digest of the protocol: as §2

Active and inactive are the calls of the source. No cut-off for these calls is given here. *1 amine or outer side, *2 acyl side, *3 side chain or, on linkers, in order; H or OH if unused. Where a SMILES comes first, the peptide text is derived from it. The star is where a group is joined. AMC = Cc1cc(=O)oc2cc(N*)ccc12; Suc = O=C(CCC(=O)[*:2])[*:1]

Sequence of NAD-dependent protein deacylase sirtuin-6 (Homo sapiens) (Q8N6T7 whole entry, the tested form may be a part): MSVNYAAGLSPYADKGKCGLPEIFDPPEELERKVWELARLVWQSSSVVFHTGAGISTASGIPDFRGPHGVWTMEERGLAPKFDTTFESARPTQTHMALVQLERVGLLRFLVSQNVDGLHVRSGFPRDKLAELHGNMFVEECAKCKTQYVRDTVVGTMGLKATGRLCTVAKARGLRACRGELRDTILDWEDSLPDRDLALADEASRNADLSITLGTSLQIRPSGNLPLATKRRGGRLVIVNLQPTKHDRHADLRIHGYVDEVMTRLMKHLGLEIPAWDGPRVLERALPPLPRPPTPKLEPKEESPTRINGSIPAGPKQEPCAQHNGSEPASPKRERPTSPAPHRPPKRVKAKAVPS
Sequence of NAD-dependent protein deacylase sirtuin-5, mitochondrial (Homo sapiens) (Q9NXA8 37-310 limits assumed): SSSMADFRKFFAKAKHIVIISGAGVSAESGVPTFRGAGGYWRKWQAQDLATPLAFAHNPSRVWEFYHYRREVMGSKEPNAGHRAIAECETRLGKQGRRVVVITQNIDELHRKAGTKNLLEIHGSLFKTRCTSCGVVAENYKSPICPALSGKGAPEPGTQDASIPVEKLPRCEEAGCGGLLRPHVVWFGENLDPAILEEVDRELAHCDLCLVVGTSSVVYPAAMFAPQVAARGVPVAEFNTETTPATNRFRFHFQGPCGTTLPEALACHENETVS

`CC(=O)NCCCC[C@H](NC(=O)[C@H](CCCCN)NC(=O)[C@@H]1CCCN1C(=O)[C@H](CCC(N)=O)NC(C)=O)C(=O)Nc1ccc2c(C)cc(=O)oc2c1` (Ac-QPKK(Ac)-{AMC}): the result in assay [1], in [2], in assay [5], in [6], in [8] and in [9] was inactive. Moreover, the outcome in assay [3], in assay [4] and in [7] was Active.

Regarding `CC(=O)NCCCC[C@H](NC(C)=O)C(=O)Nc1ccc2c(C)cc(=O)oc2c1`, the outcome in [1], in assay [2], in assay [5], in assay [6], in [8] and in assay [9] was inactive. The outcome in [3], in [4] and in assay [7] was Active.

As to `CC(=O)NCCCC[C@H](NC(=O)[C@H](CCCCNC(C)=O)NC(=O)[C@H](Cc1cnc[nH]1)NC(=O)[C@H](CCCNC(=N)N)NC(C)=O)C(=O)Nc1ccc2c(C)cc(=O)oc2c1` (Ac-RHK(Ac)K(Ac)-{AMC}), the result in assay [1], in assay [2], in assay [5], in [6], in assay [8] and in [9] was inactive. Moreover, the result in assay [3], in [4] and in assay [7] was Active.

Regarding `CC(=O)NCCCC[C@H](NC(=O)CNC(=O)[C@H](CC(C)C)NC(C)=O)C(=O)Nc1ccc2c(C)cc(=O)oc2c1` (Ac-Leu-Gly-Lys(Ac)-{AMC}), the result in assay [1], in [2], in [5], in assay [6], in [8] and in assay [9] was inactive. Moreover, the outcome in [3], in [4] and in assay [7] was Active.

Turning to `CC(=O)NCCCC[C@H](NC(=O)[C@H](CCCNC(=N)N)NC(=O)[C@H](C)NC(=O)[C@@H](NC(C)=O)[C@H](C)O)C(=O)Nc1ccc2c(C)cc(=O)oc2c1`, the outcome in [1], in assay [2], in assay [5] and in assay [8] was inactive. The result in assay [3], in assay [4], in assay [6], in [7] and in [9] was Active.

For the compound `CC(=O)N[C@@H](CC(C)C)C(=O)NCC(=O)N[C@@H](CCCCNC(=O)CCC(=O)O)C(=O)Nc1ccc2c(C)cc(=O)oc2c1` (Ac-Leu-Gly-Lys(Suc)-{AMC}), the result in [1], in assay [2] and in [5] was inactive. For the same compound, the result in [8] was Active.

As for `CC(=O)NCCCC[C@H](NC(=O)[C@H](CCCCN)NC(=O)[C@H](Cc1cnc[nH]1)NC(=O)[C@H](CCCNC(=N)N)NC(C)=O)C(=O)Nc1ccc2c(C)cc(=O)oc2c1` (Ac-RHKK(Ac)-{AMC}), the result in assay [1], in [2], in assay [5], in assay [6], in [8] and in assay [9] was inactive. In addition, the outcome in [3], in [4] and in assay [7] was Active.
